Measured values from ChEMBL document CHEMBL3045579, “Herbicidal activity of cineole derivatives” (2010).
Calls of active or inactive are those of the source.

Assays:
Radish [1] = assay: Pre-emergence herbicidal activity against Raphanus sativus var.Long scarlet (radish) seeds assessed as shoot length at 0.1 mol/l at 25 degC after 72 hr by laboratory-based agar medium bioassay relative to 1,8-Cineole; assay type: functional
How it was run: (§1)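 Agar-plate assay as above: compound in organic solvent evaporated onto Ca/B water agar, 10 seeds × 5 dishes, 72 h at 25 °C in light. Germination, root length or shoot length at 0.1 mol L^-1 expressed relative to 1,8-cineole.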

Radish [2] = assay: Pre-emergence herbicidal activity against Raphanus sativus var.Long scarlet (radish) seeds assessed as concentration required to suppress shoot growth at 25 degC after 72 hr by laboratory-based agar medium bioassay; assay type: functional
Radish [3] = assay: Pre-emergence herbicidal activity against Raphanus sativus var.Long scarlet (radish) seeds assessed as shoot growth inhibition at 1 mol/l at 25 degC after 72 hr by laboratory-based agar medium bioassay; assay type: functional, organism-based
How it was run: (§2)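 Solutions tested at 1 to 1 × 10^-4 mol L^-1. 10 seeds/dish, 5 randomized replicate dishes angled ~70°. Incubated 72 h at 25 °C in light. Solvent and no-solvent controls. Germination, root length and shoot length recorded.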

Radish [4] = assay: Pre-emergence herbicidal activity against Raphanus sativus var.Long scarlet (radish) seeds assessed as root length at 0.1 mol/l at 25 degC after 72 hr by laboratory-based agar medium bioassay relative to control; assay type: functional; how it was run: as §2
Radish [5] = assay: Pre-emergence herbicidal activity against Raphanus sativus var.Long scarlet (radish) seeds assessed as shoot length at 0.1 mol/l at 25 degC after 72 hr by laboratory-based agar medium bioassay relative to control; assay type: functional; how it was run: as §2
Radish [6] = assay: Pre-emergence herbicidal activity against Raphanus sativus var.Long scarlet (radish) seeds assessed as concentration required to suppress seed germination at 25 degC after 72 hr by laboratory-based agar medium bioassay; assay type: functional
Radish [7] = assay: Pre-emergence herbicidal activity against Raphanus sativus var.Long scarlet (radish) seeds assessed as seed germination at 0.1 mol/l at 25 degC after 72 hr by laboratory-based agar medium bioassay relative to control; assay type: functional; how it was run: as §2
Radish [8] = assay: Pre-emergence herbicidal activity against Raphanus sativus var.Long scarlet (radish) seeds assessed as seed germination at 0.1 mol/l at 25 degC after 72 hr by laboratory-based agar medium bioassay relative to 1,8-Cineole; assay type: functional; how it was run: as §1
Radish [9] = assay: Pre-emergence herbicidal activity against Raphanus sativus var.Long scarlet (radish) seeds assessed as concentration required to suppress root growth at 25 degC after 72 hr by laboratory-based agar medium bioassay; assay type: functional
Radish [10] = assay: Pre-emergence herbicidal activity against Raphanus sativus var.Long scarlet (radish) seeds assessed as root length at 0.1 mol/l at 25 degC after 72 hr by laboratory-based agar medium bioassay relative to 1,8-Cineole; assay type: functional; how it was run: as §1
Radish [11] = assay: Pre-emergence herbicidal activity against Raphanus sativus var.Long scarlet (radish) seeds assessed as seed germination inhibition at 1 mol/l at 25 degC after 72 hr by laboratory-based agar medium bioassay; assay type: functional, organism-based; how it was run: as §2
Lolium rigidum [12] = assay: Pre-emergence herbicidal activity against Lolium rigidum seeds assessed as concentration required to suppress seed germination at 25 degC after 72 hr by laboratory-based agar medium bioassay; assay type: functional
Lolium rigidum [13] = assay: Pre-emergence herbicidal activity against Lolium rigidum seeds assessed as root length at 0.1 mol/l at 25 degC after 72 hr by laboratory-based agar medium bioassay relative to control; assay type: functional; how it was run: as §2
Lolium rigidum [14] = assay: Pre-emergence herbicidal activity against Lolium rigidum seeds assessed as root length at 0.1 mol/l at 25 degC after 72 hr by laboratory-based agar medium bioassay relative to 1,8-Cineole; assay type: functional; how it was run: as §1
Lolium rigidum [15] = assay: Pre-emergence herbicidal activity against Lolium rigidum seeds assessed as concentration required to suppress shoot growth at 25 degC after 72 hr by laboratory-based agar medium bioassay; assay type: functional
Lolium rigidum [16] = assay: Pre-emergence herbicidal activity against Lolium rigidum seeds assessed as shoot length at 0.1 mol/l at 25 degC after 72 hr by laboratory-based agar medium bioassay relative to control; assay type: functional; how it was run: as §2
Lolium rigidum [17] = assay: Pre-emergence herbicidal activity against Lolium rigidum seeds assessed as seed germination at 0.1 mol/l at 25 degC after 72 hr by laboratory-based agar medium bioassay relative to control; assay type: functional; how it was run: as §2
Lolium rigidum [18] = assay: Pre-emergence herbicidal activity against Lolium rigidum seeds assessed as shoot length at 0.1 mol/l at 25 degC after 72 hr by laboratory-based agar medium bioassay relative to 1,8-Cineole; assay type: functional; how it was run: as §1
Lolium rigidum [19] = assay: Pre-emergence herbicidal activity against Lolium rigidum seeds assessed as shoot growth inhibition at 0.001 to 0.01 mol/l at 25 degC after 72 hr by laboratory-based agar medium bioassay; assay type: functional, organism-based; how it was run: as §2
Lolium rigidum [20] = assay: Pre-emergence herbicidal activity against Lolium rigidum seeds assessed as concentration required to suppress root growth at 25 degC after 72 hr by laboratory-based agar medium bioassay; assay type: functional
Lolium rigidum [21] = assay: Pre-emergence herbicidal activity against Lolium rigidum seeds assessed as seed germination at 0.1 mol/l at 25 degC after 72 hr by laboratory-based agar medium bioassay relative to 1,8-Cineole; assay type: functional; how it was run: as §1
Lolium rigidum [22] = assay: Pre-emergence herbicidal activity against Lolium rigidum seeds assessed as concentration required to suppress root growth at 25 degC after 72 hr by filter paper bioassay; assay type: functional
How it was run: (§3)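 Two seed-plate formats. Filter paper: sterile paper wetted with 1 mL aqueous solution containing 3.4 × 10^-4 g mL^-1 Tween 80, dish sealed and flat. 10 seeds/dish, 5 dishes per concentration. Incubated 72 h at 25 °C under light. Threshold taken by one-way ANOVA at P = 0.05.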

Lolium rigidum [23] = assay: Pre-emergence herbicidal activity against Lolium rigidum seeds assessed as concentration required to suppress seed germination at 25 degC after 72 hr by filter paper bioassay; assay type: functional; how it was run: as §3
Radish [24] = assay: Pre-emergence herbicidal activity against Raphanus sativus var.Long scarlet (radish) seeds assessed as seed germination at 0.1 mol/l at 25 degC after 72 hr by filter paper bioassay relative to control; assay type: functional
How it was run: (§4)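 Seeds on sterile filter paper wetted with 1 mL aqueous solution containing 3.4 × 10^-4 g mL^-1 Tween 80. Eucalyptus oil tested at 0.0154 g mL^-1, giving about 0.1 mol L^-1 1,8-cineole. Dishes sealed and kept flat. 10 seeds/dish, 5 dishes. Incubated 72 h at 25 °C under 135–195 μE m^-2 s^-1 light. Germination, root length or shoot length compared with control.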

Radish [25] = assay: Pre-emergence herbicidal activity against Raphanus sativus var.Long scarlet (radish) seeds assessed as concentration required to suppress root growth at 25 degC after 72 hr by filter paper bioassay; assay type: functional; how it was run: as §3
Lolium rigidum [26] = assay: Pre-emergence herbicidal activity against Lolium rigidum seeds assessed as root length at 0.1 mol/l at 25 degC after 72 hr by filter paper bioassay relative to control; assay type: functional; how it was run: as §4
Radish [27] = assay: Pre-emergence herbicidal activity against Raphanus sativus var.Long scarlet (radish) seeds assessed as root length at 0.1 mol/l at 25 degC after 72 hr by filter paper bioassay relative to control; assay type: functional; how it was run: as §4
Radish [28] = assay: Pre-emergence herbicidal activity against Raphanus sativus var.Long scarlet (radish) seeds assessed as shoot length at 0.1 mol/l at 25 degC after 72 hr by filter paper bioassay relative to control; assay type: functional; how it was run: as §4
Lolium rigidum [29] = assay: Pre-emergence herbicidal activity against Lolium rigidum seeds assessed as concentration required to suppress shoot growth at 25 degC after 72 hr by filter paper bioassay; assay type: functional; how it was run: as §3
Lolium rigidum [30] = assay: Pre-emergence herbicidal activity against Lolium rigidum seeds assessed as shoot length at 0.1 mol/l at 25 degC after 72 hr by filter paper bioassay relative to control; assay type: functional; how it was run: as §4
Radish [31] = assay: Pre-emergence herbicidal activity against Raphanus sativus var.Long scarlet (radish) seeds assessed as concentration required to suppress seed germination at 25 degC after 72 hr by filter paper bioassay; assay type: functional; how it was run: as §3
Radish [32] = assay: Pre-emergence herbicidal activity against Raphanus sativus var.Long scarlet (radish) seeds assessed as concentration required to suppress shoot growth at 25 degC after 72 hr by filter paper bioassay; assay type: functional; how it was run: as §3
Lolium rigidum [33] = assay: Pre-emergence herbicidal activity against Lolium rigidum seeds assessed as seed germination at 0.1 mol/l at 25 degC after 72 hr by filter paper bioassay relative to control; assay type: functional; how it was run: as §4
Radish [34] = assay: Pre-emergence herbicidal activity against Raphanus sativus var.Long scarlet (radish)seeds assessed as seed germination inhibition at 25 degC after 72 hr by laboratory-based agar medium bioassay; assay type: functional, organism-based; how it was run: as §2
Radish [35] = assay: Pre-emergence herbicidal activity against Raphanus sativus var.Long scarlet (radish) seeds assessed as shoot growth inhibition at 25 degC after 72 hr by laboratory-based agar medium bioassay; assay type: functional, organism-based; how it was run: as §2
Radish [36] = assay: Pre-emergence herbicidal activity against Raphanus sativus var.Long scarlet (radish) seeds assessed as root growth inhibition at 25 degC after 72 hr by laboratory-based agar medium bioassay; assay type: functional, organism-based; how it was run: as §2

## Cc1ccccc1CO[C@@H]1C[C@@]2(C(C)C)CCC1(C)O2 [CINMETHYLIN]
Radish [1]
  Ratio: 1
Radish [2]
  Activity: 0.01 mol/L
Radish [3]
  Activity: inactive
Radish [4]
  Activity: 36.5%
Radish [5]
  Activity: 62.5%
Radish [6]
  Activity: 1 mol/L
Radish [7]
  Activity: 85.7%
Radish [8]
  Ratio: 0.4
Radish [9]
  Activity: 0.0001 mol/L
Radish [10]
  Ratio: 0.8

## CCCCCC(=O)O[C@@H]1C[C@@]2(C(C)C)CC[C@@]1(C)O2 (racemic) [2-Exo-hexoxy-1,4-cineole]
Radish [11]
  Activity: inactive

## CC12CCC(C(=O)C1)C(C)(C)O2 (racemic) [3-oxo-1,8-cineole]
Lolium rigidum [12]
  Activity: 0.1 mol/L
Lolium rigidum [13]
  Activity: 18.9%
Lolium rigidum [14]
  Ratio: 1.2
Radish [1]
  Ratio: 2.2
Radish [2]
  Activity: 0.01 mol/L
Lolium rigidum [15]
  Activity: 0.0001 mol/L
Radish [4]
  Activity: 20.5%
Lolium rigidum [16]
  Activity: 18.2%
Lolium rigidum [17]
  Activity: 33.3%
Radish [5]
  Activity: 29.3%
Radish [6]
  Activity: 0.01 mol/L
Lolium rigidum [18]
  Ratio: 1.6
Radish [7]
  Activity: 10%
Radish [8]
  Ratio: 3.4
Lolium rigidum [19]
  Activity: inactive
Radish [9]
  Activity: 0.01 mol/L
Lolium rigidum [20]
  Activity: 0.1 mol/L
Lolium rigidum [21]
  Ratio: 0.9
Radish [10]
  Ratio: 1.8

## CC12CCC(CC1)C(C)(C)O2 [EUCALYPTOL]
Lolium rigidum [22]
  Activity: 0.1 mol/L
Lolium rigidum [23]
  Activity: 0.1 mol/L
Radish [24]
  Activity: 34.1%
Radish [25]
  Activity: 1 mol/L
Lolium rigidum [26]
  Activity: 22.4%
Radish [27]
  Activity: 37.1%
Radish [28]
  Activity: 64.7%
Lolium rigidum [29]
  Activity: 0.1 mol/L
Lolium rigidum [30]
  Activity: 28.4%
Radish [31]
  Activity: 0.1 mol/L
Radish [32]
  Activity: 1 mol/L
Lolium rigidum [33]
  Activity: 30.2%

## CC(C)[C@]12CC[C@@](C)(O1)[C@H](OC(=O)c1ccccc1)C2 (racemic) [2-exo-benzoxy-1,4-cineole]
Lolium rigidum [12]
  Activity: 0.1 mol/L
Lolium rigidum [13]
  Activity: 28%
Lolium rigidum [14]
  Ratio: 0.8
Radish [1]
  Ratio: 1
Radish [2]
  Activity: 0.01 mol/L
Lolium rigidum [15]
  Activity: 0.0001 mol/L
Radish [4]
  Activity: 54.7%
Lolium rigidum [16]
  Activity: 23.7%
Lolium rigidum [17]
  Activity: 46.3%
Radish [5]
  Activity: 64%
Radish [6]
  Activity: inactive
Lolium rigidum [18]
  Ratio: 1.2
Radish [7]
  Activity: 82.9%
Radish [8]
  Ratio: 0.4
Radish [34]
  Activity: inactive
Radish [9]
  Activity: 0.01 mol/L
Lolium rigidum [20]
  Activity: 0.0001 mol/L
Lolium rigidum [21]
  Ratio: 0.7
Radish [10]
  Ratio: 0.7

## CC(C)(C)CC(=O)O[C@H]1C[C@@]2(C)CC[C@H]1C(C)(C)O2 (racemic) [3-exo-t-butylacetoxy-1,8-cineole]
Lolium rigidum [12]
  Activity: 0.1 mol/L
Lolium rigidum [13]
  Activity: 64.9%
Lolium rigidum [14]
  Ratio: 0.3
Radish [1]
  Ratio: 0.7
Radish [2]
  Activity: inactive
Radish [35]
  Activity: inactive
Lolium rigidum [15]
  Activity: 0.001 mol/L
Radish [4]
  Activity: 72.5%
Lolium rigidum [16]
  Activity: 44.8%
Lolium rigidum [17]
  Activity: 97.8%
Radish [5]
  Activity: 90.9%
Radish [6]
  Activity: 0.1 mol/L
Lolium rigidum [18]
  Ratio: 0.6
Radish [7]
  Activity: 31.4%
Radish [8]
  Ratio: 1.1
Radish [9]
  Activity: inactive
Lolium rigidum [20]
  Activity: 0.01 mol/L
Radish [36]
  Activity: inactive
Lolium rigidum [21]
  Ratio: 0.3
Radish [10]
  Ratio: 0.5
